Data from ChEMBL document CHEMBL5058577, “EUbOPEN Chemogenomics Library 2 (Multiplex)” (2022).

System: U2OS
Assay: Multiplex assay against U2OS
Format: toxicity, cell-based
Details: human
How it was run: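 Compound was added to live cells that had been stained at seeding with Hoechst33342, BioTracker Green Microtubule Cytoskeleton Dye, MitoTracker Red and Annexin V Alexa Fluor 680, and imaging followed on a CQ1 microscope at 37°C and 5% CO2. CellPathfinder machine-learning gating divided cells into Hoechst high-intensity objects or normal cells, normal cells into healthy, pyknosed or fragmented nuclei, and pyknosed cells into mitotic or apoptotic. Tubulin, mitochondrial-mass and membrane-permeability phenotypes are per cents of healthy-nucleus cells.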

[1] = 12 h, 1 µM, compound concentration 1 uM, replicate 1
[2] = 12 h, 1 µM, compound concentration 1 uM, replicate 2
[3] = 12 h, 10 µM, compound concentration 10 uM, replicate 1
[4] = 12 h, 10 µM, compound concentration 10 uM, replicate 2
[5] = 24 h, 1 µM, compound concentration 1 uM, replicate 1
[6] = 24 h, 1 µM, compound concentration 1 uM, replicate 2
[7] = 24 h, 10 µM, compound concentration 10 uM, replicate 1
[8] = 24 h, 10 µM, compound concentration 10 uM, replicate 2
[9] = 48 h, 1 µM, compound concentration 1 uM, replicate 1
[10] = 48 h, 1 µM, compound concentration 1 uM, replicate 2
[11] = 48 h, 10 µM, compound concentration 10 uM, replicate 1
[12] = 48 h, 10 µM, compound concentration 10 uM, replicate 2

## CC(C)c1noc(N2CCC(COc3ccc(-c4ccc(S(C)(=O)=O)cc4)nc3)CC2)n1 [GSK-1292263]
[1]
  Population Apoptotic (%): 72%
  Population Fragmented Nuclei (%): 27%
  Population Healthy Nuclei (%): 62%
  Population Hoechst High Intensity Objects (%): 2%
  Population Membrane Permeable-Phenotype (%): 3%
  Population Mitochondria Different-Phenotype (%): 2%
  Population Mitotic Cells (%): 27%
  Population Normal (%): 97%
  Population Pyknosed Nuclei (%): 10%
  Population Tubulin-Different-Phenotype (%): 0%
  Total Cell Count: 177
[2]
  Population Apoptotic (%): 100%
  Population Fragmented Nuclei (%): 16%
  Population Healthy Nuclei (%): 77%
  Population Hoechst High Intensity Objects (%): 1%
  Population Membrane Permeable-Phenotype (%): 4%
  Population Mitochondria Different-Phenotype (%): 0%
  Population Mitotic Cells (%): 0%
  Population Normal (%): 98%
  Population Pyknosed Nuclei (%): 5%
  Population Tubulin-Different-Phenotype (%): 2%
  Total Cell Count: 114
[3]
  Population Apoptotic (%): 90%
  Population Fragmented Nuclei (%): 31%
  Population Healthy Nuclei (%): 60%
  Population Hoechst High Intensity Objects (%): 2%
  Population Membrane Permeable-Phenotype (%): 10%
  Population Mitochondria Different-Phenotype (%): 6%
  Population Mitotic Cells (%): 10%
  Population Normal (%): 97%
  Population Pyknosed Nuclei (%): 7%
  Population Tubulin-Different-Phenotype (%): 6%
  Total Cell Count: 262
[4]
  Population Apoptotic (%): 100%
  Population Fragmented Nuclei (%): 20%
  Population Healthy Nuclei (%): 73%
  Population Hoechst High Intensity Objects (%): 0%
  Population Mitochondria Different-Phenotype (%): 8%
  Population Mitotic Cells (%): 0%
  Population Normal (%): 100%
  Population Pyknosed Nuclei (%): 5%
  Total Cell Count: 134
[5]
  Population Apoptotic (%): 63%
  Population Fragmented Nuclei (%): 32%
  Population Healthy Nuclei (%): 57%
  Population Hoechst High Intensity Objects (%): 1%
  Population Membrane Permeable-Phenotype (%): 5%
  Population Mitochondria Different-Phenotype (%): 2%
  Population Mitotic Cells (%): 36%
  Population Normal (%): 98%
  Population Pyknosed Nuclei (%): 9%
  Population Tubulin-Different-Phenotype (%): 3%
  Total Cell Count: 236
[6]
  Population Apoptotic (%): 66%
  Population Fragmented Nuclei (%): 15%
  Population Healthy Nuclei (%): 77%
  Population Hoechst High Intensity Objects (%): 0%
  Population Membrane Permeable-Phenotype (%): 2%
  Population Mitotic Cells (%): 33%
  Population Normal (%): 99%
  Population Pyknosed Nuclei (%): 6%
  Population Tubulin-Different-Phenotype (%): 1%
  Total Cell Count: 145
[7]
  Population Apoptotic (%): 92%
  Population Fragmented Nuclei (%): 25%
  Population Healthy Nuclei (%): 65%
  Population Hoechst High Intensity Objects (%): 0%
  Population Membrane Permeable-Phenotype (%): 10%
  Population Mitochondria Different-Phenotype (%): 3%
  Population Mitotic Cells (%): 7%
  Population Normal (%): 99%
  Population Pyknosed Nuclei (%): 9%
  Population Tubulin-Different-Phenotype (%): 3%
  Total Cell Count: 284
[8]
  Population Apoptotic (%): 66%
  Population Fragmented Nuclei (%): 15%
  Population Healthy Nuclei (%): 75%
  Population Hoechst High Intensity Objects (%): 2%
  Population Membrane Permeable-Phenotype (%): 6%
  Population Mitochondria Different-Phenotype (%): 5%
  Population Mitotic Cells (%): 33%
  Population Normal (%): 97%
  Population Pyknosed Nuclei (%): 8%
  Population Tubulin-Different-Phenotype (%): 2%
  Total Cell Count: 143
[9]
  Population Apoptotic (%): 77%
  Population Fragmented Nuclei (%): 23%
  Population Healthy Nuclei (%): 69%
  Population Hoechst High Intensity Objects (%): 2%
  Population Membrane Permeable-Phenotype (%): 3%
  Population Mitochondria Different-Phenotype (%): 3%
  Population Mitotic Cells (%): 22%
  Population Normal (%): 97%
  Population Pyknosed Nuclei (%): 6%
  Population Tubulin-Different-Phenotype (%): 2%
  Total Cell Count: 339
[10]
  Population Apoptotic (%): 90%
  Population Fragmented Nuclei (%): 15%
  Population Healthy Nuclei (%): 74%
  Population Hoechst High Intensity Objects (%): 1%
  Population Membrane Permeable-Phenotype (%): 6%
  Population Mitochondria Different-Phenotype (%): 2%
  Population Mitotic Cells (%): 10%
  Population Normal (%): 98%
  Population Pyknosed Nuclei (%): 10%
  Population Tubulin-Different-Phenotype (%): 1%
  Total Cell Count: 201
[11]
  Population Apoptotic (%): 87%
  Population Fragmented Nuclei (%): 22%
  Population Healthy Nuclei (%): 68%
  Population Hoechst High Intensity Objects (%): 4%
  Population Membrane Permeable-Phenotype (%): 6%
  Population Mitochondria Different-Phenotype (%): 2%
  Population Mitotic Cells (%): 12%
  Population Normal (%): 95%
  Population Pyknosed Nuclei (%): 9%
  Population Tubulin-Different-Phenotype (%): 2%
  Total Cell Count: 354
[12]
  Population Apoptotic (%): 83%
  Population Fragmented Nuclei (%): 12%
  Population Healthy Nuclei (%): 77%
  Population Hoechst High Intensity Objects (%): 1%
  Population Membrane Permeable-Phenotype (%): 5%
  Population Mitochondria Different-Phenotype (%): 4%
  Population Mitotic Cells (%): 16%
  Population Normal (%): 98%
  Population Tubulin-Different-Phenotype (%): 4%
  Total Cell Count: 189
